Only some compounds are listed: those with a hit (about 3.1% of all), similar ones and a draw of the others.
CHO parental Ca = signal in parental CHO cells, OX1R antagonist counter-screen; parental CHO-K1, ATP-induced calcium, Fluo-8 fluorescence; AID 463079; inhibition, % at 5.6 µM; hit rate 0.63% among 330,000;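 active = inhibition above that plate's mean sample inhibition plus 3 SD, cut at about 26% in these data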;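 also: 0% = ATP-challenged DMSO wells and 100% = DMSO wells without ATP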
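Test system: untransfected parental CHO cell line; also added: ATP stimulus; dosing: 5.6 µM, single dose; signal: calcium-sensitive Fluo-8 fluorescence; measure: percent inhibition of ATP-evoked calcium rise, normalized to controls; benchmarks: low control ATP plus DMSO, high control DMSO only; replication: one well per compound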
OX1R antag-1 = human HCRTR1 antagonism | O43613 | CHO/OX1R cells, Fluo-8 calcium fluorescence, orexin A | inhibition, % at 5 µM | hit rate 0.43% among 330,000 | AID 434989;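 active = inhibition above its plate's threshold, mean inhibition of all tested compounds on the plate plus 3 SD, cut at about 37% in these data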;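 also: 0% = orexin A challenge wells and 100% = SB-334867-A antagonist wells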
Target sequence (O43613 whole entry, looked up): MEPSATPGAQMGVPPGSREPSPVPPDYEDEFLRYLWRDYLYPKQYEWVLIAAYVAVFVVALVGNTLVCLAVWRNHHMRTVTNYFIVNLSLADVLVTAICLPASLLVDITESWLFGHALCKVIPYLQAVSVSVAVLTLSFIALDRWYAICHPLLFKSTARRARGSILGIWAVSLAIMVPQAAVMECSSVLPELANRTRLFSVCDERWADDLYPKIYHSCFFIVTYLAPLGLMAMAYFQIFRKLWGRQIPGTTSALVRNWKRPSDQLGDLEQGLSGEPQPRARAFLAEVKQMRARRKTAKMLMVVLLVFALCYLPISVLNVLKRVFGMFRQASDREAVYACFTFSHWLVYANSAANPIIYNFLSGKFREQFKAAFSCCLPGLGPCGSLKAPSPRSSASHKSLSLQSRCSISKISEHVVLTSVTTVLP
GalR3 antagonist = antagonists of human GalR3; HEK293 GalR3-CNG cAMP membrane potential fluorescence; galR3 body fused to GalR1 C-terminus; hit rate 0.44% among 360,000; inhibition, % at 3 µM; O60755;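 active = inhibition above the screen-wide average plus 3 SD, cut at about 13% in these data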;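 also: forskolin and galanin both at EC90 stimulate the cells; cAMP rise reported by CNG channel membrane potential dye signal; 0% = forskolin plus galanin with DMSO and 100% = forskolin alone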
OX1R antag-2 = OX1R (human) antagonism | OX1R-expressing cells, FRET antagonist read-out | inhibition, % at 6.6 µM | hit rate 1.8% among 330,000; in the data active = inhibition mostly above about 38%, no sharp cut-off; inactive = mostly below about 40%;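 also: 0% = agonist challenge alone and 100% = reference antagonist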
GPR7 antagonist = blocks human GPR7 receptor signaling; hit rate 1.1% among 290,000; inhibition, % at 4.4 µM; GPR7-expressing cells, fluorescence antagonist assay; P48145; in the data active = inhibition above about 16%, passing the limit was not always enough;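 also: cells stimulated with the agonist NPW; 0% = agonist with vehicle and 100% = vehicle without agonist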
Target sequence (P48145 whole entry, looked up): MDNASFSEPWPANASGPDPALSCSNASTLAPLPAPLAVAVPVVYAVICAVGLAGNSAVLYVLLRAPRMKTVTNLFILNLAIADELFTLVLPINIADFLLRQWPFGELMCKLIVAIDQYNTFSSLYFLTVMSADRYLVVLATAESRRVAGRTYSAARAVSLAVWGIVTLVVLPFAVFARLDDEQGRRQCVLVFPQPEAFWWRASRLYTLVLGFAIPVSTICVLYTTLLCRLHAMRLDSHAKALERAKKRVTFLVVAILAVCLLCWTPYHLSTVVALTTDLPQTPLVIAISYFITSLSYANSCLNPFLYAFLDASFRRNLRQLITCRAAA
An asterisk follows results filed as active; / = not tested or not shown.

SMILES | CHO parental Ca | OX1R antag-1 | GalR3 antagonist | OX1R antag-2 | GPR7 antagonist
CN(C)C(=O)c1ccc(NC(=O)COC(=O)Cn2cc(C(F)(F)F)ccc2=O)cc1 | -2.8 | -5.9 | -3.1 | 1.1 | /
Cc1ccc(C)c(NC(=O)c2ccccc2NS(=O)(=O)c2cc([N+](=O)[O-])ccc2C)c1 | 7.0 | 6.9 | 5.0 | 55.1* | 12.2
CCOC(=O)/C(C(=Nc1ccccc1)Nc1ccccc1)=C(\C)O | -26.0 | -34.8 | -9.5 | 0.3 | -11.2
O=C(OCC(=O)N1CCOCC1)c1ccc(Cl)cc1[N+](=O)[O-] | 3.3 | -10.8 | -6.2 | 32.0 | 3.5
Nc1cc(-c2ccc(Cl)cc2)nn1S(=O)(=O)c1ccccc1 | 48.4* | -13.1 | 2.5 | 25.0 | -11.5
O=[N+]([O-])c1c(NCCCO)cc(N2CCN(Cc3ccc4c(c3)OCO4)CC2)c2nonc12 | -13.4 | -24.5 | -7.9 | 33.2 | -0.8
O=S(=O)(c1cccc(Br)c1)N1CCN(c2ccnc3cc(Cl)ccc23)CC1 | 34.9* | -3.7 | -3.7 | 18.5 | 16.1
NN1C(=O)c2cccc3c(C(=O)O)ccc(c23)C1=O | -9.8 | -6.6 | 6.1 | 57.8* | -7.9
COc1cccc(NC(=O)C2CCN(S(=O)(=O)c3ccc(N4CCCC4=O)cc3)CC2)c1 | / | / | -6.0 | / | /
Fc1ccc2[nH]c3c(N4CCN(c5ccccc5)CC4)ncnc3c2c1 | 58.8* | 67.5* | -8.1 | 117.6* | 5.1
CC(=O)Nc1ccc(NC(=O)Nc2ccccc2C)cc1 | -1.9 | 1.1 | 7.0 | -1.4 | -4.9
CCOP(=O)(OCC)C(C)(C)NC(=O)c1cc([N+](=O)[O-])cc([N+](=O)[O-])c1 | -3.3 | 7.6 | -3.9 | 59.3* | -2.0
CCN(CC(=O)Nc1ccccc1-c1ccccc1)Cc1nc2ccccc2c(=O)[nH]1 | -24.1 | -10.0 | -2.5 | 66.5* | 7.6
C[C@@H]1CN([C@@H](C)CO)C(=O)CCCn2cc(nn2)CO[C@H]1CN(C)C(=O)c1ccc2ccn(C)c2c1 | / | / | -4.9 | / | /
N#CC1(NC(=O)COC(=O)c2cc([N+](=O)[O-])ccc2N2CCOCC2)CCCCC1 | -5.6 | -18.2 | -3.0 | 52.4* | /
CC1CCN(CCNC(=O)C2CCCN(S(=O)(=O)c3cccc4nonc34)C2)CC1 (stereo not drawn) | -0.5 | -19.1 | -2.5 | 69.9* | 9.0
CC(C)=CCC12Oc3cc(O)ccc3C1(O)Oc1cc3c(c(O)c1C2=O)C=CC(C)(C)O3 (stereo not drawn) | 44.4* | -13.2 | / | 10.1 | /
C[C@H](CO)N1C[C@H](C)[C@@H](CN(C)S(=O)(=O)c2ccccc2)OCc2cnnn2CCCC1=O | / | / | -4.4 | / | /
COc1ccc(Nc2oc(COc3ccc(C)cc3)nc2C#N)cc1 | 38.3* | 12.5 | -3.6 | 29.8 | -1.9
Clc1cccc(CSc2nnc(-c3ccccn3)n2Cc2ccco2)c1 | -8.9 | 11.4 | -5.7 | 23.5 | 20.9*
CC1CCN(C(=O)C(NS(=O)(=O)c2cccc3nsnc23)c2ccccc2)CC1 (stereo not drawn) | -17.8 | -37.0 | -5.1 | 17.4 | 7.3
COc1ccccc1C1OC2=C(Nc3ccc([N+](=O)[O-])cc3N2)C1=O (stereo not drawn) | -9.8 | -14.5 | -9.6 | 43.5* | 21.6
COc1cccc(/C=N/Nc2nnc(C)n2N)c1O | -0.8 | 4.9 | -8.2 | 71.2* | -3.5
CCCNC(=O)/C(C#N)=C1\N=C(NC(=O)c2cccs2)c2ccccc21 | -1.7 | 2.7 | 2.4 | 15.8 | -4.0
CN(C)S(=O)(=O)c1cccc(NC(=O)c2ccc(COc3ccccc3)cc2)c1 | 55.9* | 29.3 | 7.5 | 10.6 | 25.4
SMILES | CHO parental Ca | OX1R antag-1 | GalR3 antagonist | OX1R antag-2 | GPR7 antagonist
CCN1C(=O)c2cccc3c(Cl)ccc(c23)C1=O | 1.5 | -13.9 | 7.4 | 26.7 | -18.0
CCn1c(SCC(=O)Nc2nc(-c3ccc(C)cc3)cs2)nnc1-c1ccccc1O | 32.9* | 35.9 | -1.3 | 55.8 | 3.9
O=S(=O)(NCCOCC(F)(F)F)c1ccc2oc3ccccc3c2c1 | 59.0* | 56.3* | -4.3 | 66.3 | 5.5
CCc1nnc(N/N=C/c2ccc(O)c(OC)c2)n1N | 1.1 | -1.1 | -8.6 | 58.5* | -3.8
Cc1cc(C)cc(OCC(=O)NNC(=O)c2cc3ccccc3o2)c1 | -11.0 | -4.2 | -0.3 | 9.4 | -13.6
COc1ccc2c(c1)NC(c1cc(Cl)cc(Cl)c1O)c1cccn1-2 (stereo not drawn) | / | / | -5.6 | / | -9.6
CCc1cc2c(nc1CC)CCCN2S(=O)(=O)c1ccccc1C | / | / | -6.4 | / | /
O=C(CCc1c[nH]c2ccccc12)Nc1ccc(Nc2cccnc2)cc1 | / | / | -5.2 | / | /
COC(=O)C(C)Sc1nc2c(c(=O)[nH]c(=O)n2C)n1CCCc1ccccc1 (stereo not drawn) | -18.2 | -31.9 | 52.7* | 14.3 | -16.0
N#Cc1c2ccc([N+](=O)[O-])cc2[n+]([O-])n1-c1ccccc1 | 8.4 | 2.1 | -3.0 | 44.9* | /
Cc1cccn2c(=O)c3cc(C(=O)NCc4ccco4)c(=N)n(C(C)C)c3nc12 | -25.9 | -29.7 | -3.6 | 38.0 | -19.5
Cc1ccc(S(=O)(=O)NCC(=O)OCC(=O)NCc2ccc3c(c2)OCO3)cc1 | / | / | -4.5 | / | /
COc1cccc(C(CC(=O)Nc2cccc3ccccc23)NC(=O)c2ccccc2)c1 (stereo not drawn) | -2.4 | -15.1 | -9.0 | 34.8* | -11.3
CCOC(=O)C1CCCN(C(=O)c2sc3nc(C)nc(N(CC)CC)c3c2C)C1 (stereo not drawn) | -15.8 | -35.3 | -8.0 | 12.7 | 0.0
Oc1ccc(CCNc2ncnc3ccc(Cl)cc23)cc1 | 72.3* | 43.4* | -4.7 | 86.3* | 15.9
CC(=O)Nc1ccc(S(=O)(=O)Oc2ccccc2N2CCCCC2)cc1 | -3.5 | -8.8 | -0.5 | 12.7 | 20.0*
CCCCCC(=O)N1C[C@@H](n2cc(C3CC3)nn2)[C@H](O)C[C@@H]1c1ccccc1 | / | / | -1.4 | / | /
O=c1oc2cc(O)ccc2cc1-c1nc2c(s1)CCc1ccccc1-2 | 49.9* | 50.0* | -1.6 | 16.7 | -4.3
O=C(c1ccccn1)N(CC1CCCO1)C1(C(=O)NC2CCCCC2)CCCCC1 (stereo not drawn) | -7.8 | -17.6 | -6.3 | 9.3 | 5.9
O=C(NCCc1cn2ccsc2n1)C1CCCCC1 | -2.9 | 0.4 | / | 6.3 | -8.6
CCOC(=O)c1c(C)oc2c1c(CN1CCN(C(=O)OCC)CC1)c(O)c1ccccc12 | -14.6 | 1.4 | 0.0 | 69.8* | -10.0
Cc1ccc(C2c3c(-c4ccccc4)n[nH]c3C(=O)N2c2ccccc2)cc1 (stereo not drawn) | / | / | -5.9 | / | /
COC(=O)[C@H](Cc1ccccc1)N[C@H](c1ccc(OC)cc1)[C@@H](O)Cc1ccccc1 | / | / | -1.5 | / | /
CN1/C(=C/C(=S)NC(=O)C2(C)CC2(Cl)Cl)C(C)(C)c2ccccc21 (stereo not drawn) | -20.1 | 20.4 | -6.5 | 16.5 | -16.3
O=C(c1ccc([N+](=O)[O-])o1)N1CCOCC1 | -7.8 | -24.9 | -0.2 | 76.1 | -0.2
SMILES | CHO parental Ca | OX1R antag-1 | GalR3 antagonist | OX1R antag-2 | GPR7 antagonist
O=C(NCCO)c1ccc2c3n(nc2c1)-c1ccc(Cl)cc1CO3 | -5.2 | -11.3 | -1.4 | 37.5 | /
Nc1ccc(-c2nnnn2-c2ccc(N)cc2)cc1 | 27.8* | -12.7 | -4.5 | 0.6 | -13.9
CC1=NN(c2ccccc2)C(=O)/C1=C\c1ccc(Oc2ccc([N+](=O)[O-])cc2[N+](=O)[O-])cc1 | 0.9 | 13.3 | 3.1 | 50.4* | 15.0
O=C(Cc1coc2ccc3ccccc3c12)NC1CCCc2ccccc21 (stereo not drawn) | -35.5 | -2.0 | -8.0 | 66.1* | 3.9
COC(=O)c1ccc(NC(=O)c2ccc3nccnc3c2)cc1 | -14.7 | -10.2 | -7.3 | 39.3 | -5.6
CC1CCc2nc(NC(=O)C3COc4ccccc4O3)sc2C1 (stereo not drawn) | -20.9 | -32.0 | / | 39.1* | -2.9
